In ChEMBL document CHEMBL4431364, “Discovery and synthetic optimization of a novel scaffold for hydrophobic tunnel-targeted autotaxin inhibition” (Bioorg Med Chem, 2016):

Tests used:
Autotaxin [1] = molecular target: T1, Autotaxin (Homo sapiens, UniProt Q13822); test: Inhibition of C-terminal FLAG tagged human recombinant ATX expressed in insect sf9 cells using FS-3 as substrate measured every 2 mins for 60 mins by FRET assay
Procedure, shortened: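 Dose response over 0.03 to 30 μM compound, 10 nM human FLAG-fusion ATX, 1 μM FS-3 in pH 8.0 Tris/BSA assay buffer. Fluorescence at 485/520 nm every 2 min for 60 min at 37 °C, normalized to no-ATX and no-compound controls. IC50 by non-linear regression. Triplicate.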

Autotaxin [2] = molecular target: T1, Autotaxin; test: Inhibition of C-terminal FLAG tagged human recombinant ATX expressed in insect sf9 cells at 10 uM using FS-3 as substrate measured every 2 mins for 60 mins by FRET assay
Procedure, shortened: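 10 μM compound with 10 nM human FLAG-fusion ATX in pH 8.0 Tris buffer (30 μM BSA, 1 mM CaCl2, 1 mM MgCl2, 5 mM KCl, 140 mM NaCl) and 1 μM FS-3. Fluorescence at ex 485/em 520 nm read every 2 min for 60 min at 37 °C. Normalized to no-ATX (0%) and ATX without compound (100%). Triplicate.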

Autotaxin [3] = molecular target: T1, Autotaxin; test: Inhibition of C-terminal FLAG tagged human recombinant ATX expressed in insect sf9 cells at 10 uM using pNP-TMP as substrate measured every 2 mins for 60 mins by absorbance
[4] = molecular target: T2, Glycerophosphocholine cholinephosphodiesterase ENPP6 (Homo sapiens) (UniProt Q6UWR7); test: Inhibition of C-terminal FLAG tagged human recombinant NPP6 expressed in insect sf9 cells assessed as remaining enzyme activity response at 10 uM using pNPPC as substrate measured every 2 mins for 1 hr by […]
T2 sequence (whole entry): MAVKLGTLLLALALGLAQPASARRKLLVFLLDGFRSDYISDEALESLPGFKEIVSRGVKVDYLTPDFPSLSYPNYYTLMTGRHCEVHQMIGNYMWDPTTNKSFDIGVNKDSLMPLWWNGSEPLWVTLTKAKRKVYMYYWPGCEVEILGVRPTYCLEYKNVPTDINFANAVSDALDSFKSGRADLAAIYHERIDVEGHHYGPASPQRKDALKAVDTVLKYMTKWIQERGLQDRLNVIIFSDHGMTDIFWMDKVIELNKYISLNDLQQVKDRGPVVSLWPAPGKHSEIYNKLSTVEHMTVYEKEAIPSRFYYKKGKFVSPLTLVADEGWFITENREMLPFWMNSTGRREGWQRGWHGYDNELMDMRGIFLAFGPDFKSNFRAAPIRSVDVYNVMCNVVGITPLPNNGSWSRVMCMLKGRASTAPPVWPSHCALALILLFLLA
Procedure, shortened: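 Final 10 nM human FLAG-fusion NPP6, 10 μM compound, 10 μM pNPPC in 500 mM NaCl, 100 mM Tris-HCl, 0.05% Triton X-100, pH 9. A405 at 37 °C every 2 min for 1 h. Background absorbance subtracted. Mean percent response relative to enzyme-only control (no-enzyme = 0%). Triplicate.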

[5] = molecular target: T3, Ectonucleotide pyrophosphatase/phosphodiesterase family member 7 (Homo sapiens) (UniProt Q6UWV6); test: Inhibition of C-terminal FLAG tagged human recombinant NPP7 expressed in insect sf9 cells assessed as remaining enzyme activity response at 10 uM using pNPPC as substrate measured every 2 mins for 1 hr by […]
T3 sequence (whole entry): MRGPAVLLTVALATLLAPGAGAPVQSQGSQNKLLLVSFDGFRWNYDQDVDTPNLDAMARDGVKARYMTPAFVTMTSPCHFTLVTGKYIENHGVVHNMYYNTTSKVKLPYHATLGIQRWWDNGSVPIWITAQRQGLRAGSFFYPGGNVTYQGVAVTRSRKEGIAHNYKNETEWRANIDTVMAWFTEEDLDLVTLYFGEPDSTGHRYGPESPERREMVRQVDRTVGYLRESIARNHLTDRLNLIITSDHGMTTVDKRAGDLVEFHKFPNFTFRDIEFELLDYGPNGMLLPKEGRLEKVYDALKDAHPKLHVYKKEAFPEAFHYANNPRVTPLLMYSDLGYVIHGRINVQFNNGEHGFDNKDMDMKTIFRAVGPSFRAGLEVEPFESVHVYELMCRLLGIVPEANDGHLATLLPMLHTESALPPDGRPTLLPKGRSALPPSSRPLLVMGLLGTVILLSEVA
Procedure, shortened: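 Human FLAG-fusion NPP7 (10 nM final) with 10 μM compound and 10 μM pNPPC in 50 mM Tris-HCl, 150 mM NaCl, 10 mM taurocholate, pH 8. Absorbance at 405 nm, 37 °C, every 2 min for an hour. Background subtracted. Mean percent of enzyme-only response (no-enzyme = 0%). Triplicate.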

SMILES | IC50 (Autotaxin [1]) | inhibition (Autotaxin [2]) | inhibition (Autotaxin [3]) | Activity [4] | Activity [5]
O=C(O)c1cccc(N2CCN(C(=O)COc3ccc(Cl)cc3Cl)CC2)c1 | 2.1 µM | 76.1% | 29.5% | 95.2% | 103%
COc1ccc2c(c1)C(NCc1cc(OC)c(OC)cc1N)CCO2 (stereo not drawn) | 6.6 µM | 48% | 7.5% | – | –
O=C(COc1cccc(Cl)c1)N1CCN(c2cccc([N+](=O)[O-])c2)CC1 | 5.8 µM | 62.4% | 17.1% | – | –
O=C(COc1ccc(Cl)cc1)N1CCN(c2ccc([N+](=O)[O-])cc2)CC1 | 2.2 µM | 76% | 19.9% | 94% | 114%
O=C(COc1cccc(F)c1)N1CCN(c2ccc([N+](=O)[O-])cc2)CC1 | 6.6 µM | 63% | – | – | –
O=C(COc1ccc(C(F)(F)F)cc1)N1CCN(c2cccc([N+](=O)[O-])c2)CC1 | 4.2 µM | 60.4% | 30.3% | – | –
O=C(COc1ccc(C(F)(F)F)cc1)N1CCN(c2ccc([N+](=O)[O-])cc2)CC1 | 8.1 µM | 50.2% | 26.6% | – | –
CC(=O)OC1(C(=O)COC(=O)c2ccco2)CC2CCC3C4C=CC(=O)CC4(C)CCC3C2(C)C1 (stereo not drawn) | 5.7 µM | 59.6 to 59.7% | – | – | –
O=C(O)c1cccc(N2CCN(C(=O)COc3cccc(C(F)(F)F)c3)CC2)c1 | 2.2 µM | 67.1% | 37.9% | 89.2% | 87.3%
O=C(O)c1ccc(N2CCN(C(=O)COc3ccc(Cl)cc3)CC2)cc1 | 4.1 µM | 50.8% | 19.6% | – | –
O=C(COc1cccc(C(F)(F)F)c1)N1CCN(c2cccc([N+](=O)[O-])c2)CC1 | 4.6 µM | 61.9% | 14.3% | – | –
O=C(O)c1cccc(N2CCN(C(=O)COc3ccc(C(F)(F)F)cc3)CC2)c1 | 7.5 µM | 65% | 31.6% | – | –
O=C(O)c1cccc(N2CCN(C(=O)COc3ccccc3C(F)(F)F)CC2)c1 | 8.1 µM | 51.5% | 23.7% | – | –
O=C(O)c1ccccc1N1CCN(C(=O)COc2ccccc2Cl)CC1 | – | 12.1% | 1.7% | – | –
O=C(COc1ccc(F)cc1)N1CCN(c2ccc([N+](=O)[O-])cc2)CC1 | 6.4 µM | 65.4% | – | – | –
O=C(O)c1cccc(N2CCN(C(=O)COc3ccccc3F)CC2)c1 | – | 10.8% | 10.9% | – | –
O=C(COc1ccccc1C(F)(F)F)N1CCN(c2ccc([N+](=O)[O-])cc2)CC1 | 9.2 µM | 54.6% | -3.7% | – | –
O=C(COc1ccccc1Cl)N1CCN(c2ccccc2[N+](=O)[O-])CC1 | – | 47.1% | 18.7% | – | –
O=C(COc1ccc(F)cc1)N1CCN(c2cccc([N+](=O)[O-])c2)CC1 | – | 48.1% | 8.9% | – | –
O=C(COc1ccccc1C(F)(F)F)N1CCN(c2cccc([N+](=O)[O-])c2)CC1 | 6.7 µM | 56.4% | 7.7% | – | –
O=C(O)c1ccccc1N1CCN(C(=O)COc2ccccc2C(F)(F)F)CC1 | – | 17.3% | 4.6% | – | –
O=C(COc1ccc(Cl)cc1)N1CCN(c2ccccc2[N+](=O)[O-])CC1 | 8.2 µM | 59.1% | 38% | – | –
O=C(COc1ccccc1Cl)N1CCN(c2cccc([N+](=O)[O-])c2)CC1 | – | 41.9% | 4.9% | – | –
O=C(O)c1ccccc1N1CCN(C(=O)COc2ccc(Cl)cc2)CC1 | 6 µM | 74.5% | 32.1% | – | –
O=C(COc1ccc(Cl)cc1Cl)N1CCN(c2ccc([N+](=O)[O-])cc2)CC1 | 3.7 µM | 51.8% | – | 92.2% | 103%

SMILES | IC50 (Autotaxin [1]) | inhibition (Autotaxin [2]) | inhibition (Autotaxin [3]) | Activity [4] | Activity [5]
O=C(COc1cccc(Cl)c1)N1CCN(c2ccccc2[N+](=O)[O-])CC1 | – | 42.7% | 24.9% | – | –
O=C(O)c1ccccc1N1CCN(C(=O)COc2cccc(C(F)(F)F)c2)CC1 | – | 41.3% | -3.5% | – | –
O=C(O)c1cccc(N2CCN(C(=O)COc3ccc(F)cc3)CC2)c1 | 4.6 µM | 58.1% | 41.1% | – | –
O=C(COc1cccc(C(F)(F)F)c1)N1CCN(c2ccccc2[N+](=O)[O-])CC1 | – | 49.2% | 35.4% | – | –
O=C(O)c1cccc(N2CCN(C(=O)COc3cccc(F)c3)CC2)c1 | 8.9 µM | 55.2% | 30.2% | – | –
O=C(O)c1ccccc1N1CCN(C(=O)COc2ccc(Cl)cc2Cl)CC1 | – | 27.6% | -7.9% | – | –
O=C(O)c1ccc(N2CCN(C(=O)COc3ccccc3Cl)CC2)cc1 | – | 27.6% | 7.3% | – | –
O=C(COc1cccc(Cl)c1)N1CCN(c2ccc([N+](=O)[O-])cc2)CC1 | 4.6 µM | 70.6% | 15.6% | – | –
O=C(O)c1ccc(N2CCN(C(=O)COc3ccc(Cl)cc3Cl)CC2)cc1 | – | 23.9% | 9.7% | – | –
O=C(O)c1ccccc1N1CCN(C(=O)COc2cccc(F)c2)CC1 | – | -5.5% | -4.8% | – | –
O=C(COc1ccccc1F)N1CCN(c2ccccc2[N+](=O)[O-])CC1 | – | 25.6% | -1.8% | – | –
O=C(COc1cccc(C(F)(F)F)c1)N1CCN(c2ccc([N+](=O)[O-])cc2)CC1 | 4.9 µM | 63.3% | 4.1% | – | –
O=C(O)c1ccc(N2CCN(C(=O)COc3ccc(F)cc3)CC2)cc1 | – | 0.9% | -6.5% | – | –
O=C(O)c1cccc(N2CCN(C(=O)COc3ccccc3Cl)CC2)c1 | – | 42% | 11.5% | – | –
O=C(O)c1ccc(N2CCN(C(=O)COc3ccc(C(F)(F)F)cc3)CC2)cc1 | – | 46% | 7.9% | – | –
O=C(O)c1ccccc1N1CCN(C(=O)COc2ccc(F)cc2)CC1 | – | 11.5% | -7.2% | – | –
O=C(O)c1ccc(N2CCN(C(=O)COc3cccc(Cl)c3)CC2)cc1 | 6.5 µM | 56% | 6.8% | – | –
O=C(O)c1ccccc1N1CCN(C(=O)COc2cccc(Cl)c2)CC1 | – | 24.4% | -3.3% | – | –
O=C(O)c1ccc(N2CCN(C(=O)COc3ccccc3C(F)(F)F)CC2)cc1 | – | 10.9% | -0.8% | – | –
O=C(O)c1ccc(N2CCN(C(=O)COc3cc(Cl)cc(Cl)c3)CC2)cc1 | – | 46.7% | 27.8% | – | –
O=C(COc1ccccc1C(F)(F)F)N1CCN(c2ccccc2[N+](=O)[O-])CC1 | 11.4 µM | 50% | 38.2% | – | –
O=C(COc1cccc(F)c1)N1CCN(c2cccc([N+](=O)[O-])c2)CC1 | 6.2 µM | 59.8% | 13.3% | – | –
CCCCCCCCCCCCCC(=O)NC(CCC(=O)O)C(=O)O (stereo not drawn) | 6 µM | 54.1% | -6.9% | – | –
O=C(COc1ccc(Cl)cc1)N1CCN(c2cccc([N+](=O)[O-])c2)CC1 | 5.4 µM | 62.6% | 23.8% | – | –
O=C(COc1ccc(Cl)cc1Cl)N1CCN(c2ccccc2[N+](=O)[O-])CC1 | 4.1 µM | 69.8% | 37.1% | – | –
